Reference: publication PMC4515784 (Journal of Medicinal Chemistry, 2015)

What was measured:
HA-hSERT = HA-hSERT (Homo sapiens, UniProt P31645); experiment: hSERT photoaffinity labeling in HA-hSERT LLCPK1 cells; format: binding
[1] = Reversed-phase HPLC relative lipophilicity; format: physicochemical; details: C-18 column, 45% MeOH/CH3CN (1:1) and 55% water with Et3N and HOAc, 3.0 mL/min
Summary of the method: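 Waters C-18 Nova-Pak column (8 × 100 mm, 6 μm, radial compression). Organic phase MeOH/CH3CN 1:1 v/v; aqueous phase contained Et3N (2.1% v/v) and HOAc (2.8% v/v). Isocratic 45% organic/55% aqueous at 3.0 mL/min, with one analogue run at 42%/58%. Retention time and k′ recorded for radioiodinated products, matched to nonradioactive standards by coelution.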

hSERT = hSERT (Homo sapiens, UniProt P31645); format: cell-based
Sequence of hSERT (P31645 whole entry): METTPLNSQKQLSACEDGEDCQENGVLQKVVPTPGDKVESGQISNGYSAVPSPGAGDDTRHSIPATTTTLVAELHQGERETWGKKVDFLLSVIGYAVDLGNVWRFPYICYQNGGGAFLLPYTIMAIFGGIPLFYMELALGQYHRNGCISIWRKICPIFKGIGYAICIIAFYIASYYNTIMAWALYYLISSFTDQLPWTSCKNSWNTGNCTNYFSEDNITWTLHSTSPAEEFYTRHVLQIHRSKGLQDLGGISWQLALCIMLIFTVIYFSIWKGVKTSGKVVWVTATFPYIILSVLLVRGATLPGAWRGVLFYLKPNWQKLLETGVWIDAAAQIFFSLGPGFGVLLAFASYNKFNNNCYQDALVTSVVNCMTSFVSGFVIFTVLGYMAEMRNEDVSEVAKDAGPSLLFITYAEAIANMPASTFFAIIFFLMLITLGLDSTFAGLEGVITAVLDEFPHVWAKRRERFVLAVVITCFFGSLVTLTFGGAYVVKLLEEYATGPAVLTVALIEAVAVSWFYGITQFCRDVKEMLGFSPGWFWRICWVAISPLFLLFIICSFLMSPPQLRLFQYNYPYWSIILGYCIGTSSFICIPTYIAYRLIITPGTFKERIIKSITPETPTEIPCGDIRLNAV

Sequence of HA-hSERT (P31645 whole entry): as above

| Structure (SMILES) | Irreversible (covalent) labeling of hSERT upon photoactivation (HA-hSERT) | Capacity factor k′ (relative lipophilicity) [1] | Effect of (S)-citalopram preincubation on irreversible hSERT labeling (in words) (HA-hSERT) | Reduction in WT hSERT affinity compared to (S)-citalopram (hSERT) |
| --- | --- | --- | --- | --- |
| CN(CCC[C@@]1(c2ccc(F)cc2)OCc2cc(C#N)ccc21)CCc1ccc(N=[N+]=[N-])c([125I])c1 [[^125I]15, (S)-1-(3-((4-Azido-3-[^125I]-iodophenethyl)(methyl)amino)propyl)-1-(4-fluorophenyl)-1,3-dihydroisobenzofuran-5-carbonitrile] | covalently label | 18.3 | – | – |
| CN(C)CCC[C@@]1(c2ccc(F)cc2)OCc2cc(CNC(=O)CCc3ccc(N=[N+]=[N-])c([125I])c3)ccc21 [[^125I]22, (S)-3-(4-Azido-3-[^125I]-iodophenyl)-N-((1-(3-(dimethylamino)propyl)-1-(4-fluorophenyl)-1,3-dihydroisobenzofuran-5-yl)methyl)propanamide] | covalently label | 10.4 | completely eliminated | – |
| CN(C)CCC[C@@]1(c2ccc(F)cc2)OCc2cc(CNC(=O)c3ccc(N=[N+]=[N-])c([125I])c3)ccc21 [[^125I]26, (S)-4-Azido-N-((1-(3-(dimethylamino)propyl)-1-(4-fluorophenyl)-1,3-dihydroisobenzofuran-5-yl)methyl)-3-[^125I]-iodobenzamide] | covalently label | 10.6 | completely eliminated | – |
| CN(CCC[C@@]1(c2ccc(F)cc2)OCc2cc(C#N)ccc21)CCc1ccc(N=[N+]=[N-])c(I)c1 [compound 15, (S)-1-(3-((4-Azido-3-iodophenethyl)(methyl)amino)propyl)-1-(4-fluorophenyl)-1,3-dihydroisobenzofuran-5-carbonitrile] | – | – | – | 100 fold |
| CN(C)CCC[C@@]1(c2ccc(F)cc2)OCc2cc(CNC(=O)CCc3ccc(N=[N+]=[N-])c(I)c3)ccc21 [compound 22, (S)-3-(4-Azido-3-iodophenyl)-N-((1-(3-(dimethylamino)propyl)-1-(4-fluorophenyl)-1,3-dihydroisobenzofuran-5-yl)methyl)propanamide] | – | – | – | 17 fold |
| CN(C)CCC[C@@]1(c2ccc(F)cc2)OCc2cc(CNC(=O)c3ccc(N=[N+]=[N-])c(I)c3)ccc21 [compound 26, (S)-4-Azido-N-((1-(3-(dimethylamino)propyl)-1-(4-fluorophenyl)-1,3-dihydroisobenzofuran-5-yl)methyl)-3-iodobenzamide] | – | – | – | 11 fold |
